From ChEMBL document CHEMBL2390839, “Di-alkylated paromomycin derivatives: targeting the membranes of gram positive pathogens that cause skin infections” (Bioorg Med Chem, 2013)
Converted amounts (≈) assume the structure as drawn. The source made the active and inactive calls. The calls are words filed in the database; no cut-off is given here.

Assays:
Streptococcus pyogenes [1] = assay: Ratio of gramicidin D MIC to compound MIC for Streptococcus pyogenes MGAS9429; format: functional
Streptococcus pyogenes [2] = assay: Antibacterial activity against glossy colony producing Streptococcus pyogenes assessed as growth inhibition after 24 hrs by MTT assay; format: functional
Summary of the method: (§1)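 Starter cultures were grown 24 h at 37 °C, 5% CO2, aerobic, then diluted in fresh medium to OD600 0.004. Twofold serial dilutions started at 64 µg/mL. After 24 h of incubation, MTT (1 mg/mL solution) was added and plates were incubated 2 h more at 37 °C. MIC was taken as the lowest concentration with no growth. Two independent experiments were run, each in triplicate.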

[3] = Antibacterial activity against Streptococcus pyogenes serotype M5 assessed as growth inhibition after 24 hrs by MTT assay; format: functional; summary of the method: as §1
Staphylococcus aureus [4] = assay: Ratio of gramicidin D MIC to compound MIC for Staphylococcus aureus Cowan ATCC 12598; format: functional
Staphylococcus aureus [5] = assay: Ratio of gramicidin D MIC to compound MIC for Staphylococcus aureus NCTC 6571; format: functional
[6] = Hemolytic activity in rat RBC assessed as hemoglobin release at 16 ug/mL after 1 hr by microplate reader analysis relative to control; format: ADME, cell-based, Erythrocyte; conditions: red blood cells (RBC), read-out: Activity
Summary of the method: (§2)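 Rat RBCs (2% w/w) were exposed to compound for 1 h at 37 °C, 5% CO2, using twofold dilutions from 256 µg/mL. PBS served as the negative control and 1% w/v Triton X-100 as the 100% lysis control. After centrifugation (2000 rpm, 10 min), supernatant absorbance was read at 550 nm and expressed as % hemoglobin release relative to Triton. Assays were run in triplicate, averaged over blood from at least two rats.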

Staphylococcus aureus [7] = assay: Antibacterial activity against methicillin-resistant Staphylococcus aureus assessed as growth inhibition after 24 hrs by MTT assay; format: functional
Summary of the method: (§3)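 Starter cultures grown 24 h at 37 °C, 5% CO2, aerobic, then diluted in fresh medium to OD600 0.004. Twofold serial dilutions from 64 µg/mL, 24 h incubation. MTT (1 mg/mL solution) added, then 2 h at 37 °C. MIC = lowest concentration with no visible growth. Two independent experiments, each in triplicate.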

Streptococcus pyogenes [8] = assay: Antibacterial activity against Streptococcus pyogenes serotype T5 assessed as growth inhibition after 24 hrs by MTT assay; format: functional; conditions: serotype T5, 24 h; summary of the method: as §1
Staphylococcus aureus [9] = assay: Antibacterial activity against Staphylococcus aureus NCTC 6571 assessed as growth inhibition after 24 hrs by MTT assay; format: functional; conditions: NCTC 6571, 24 h; summary of the method: as §3
[10] = Hemolytic activity in rat RBC assessed as hemoglobin release at 256 ug/mL after 1 hr by microplate reader analysis relative to control; format: ADME, cell-based, Erythrocyte; conditions: red blood cells (RBC), read-out: Activity; summary of the method: as §2
[11] = Antibacterial activity against biofilm-positive Staphylococcus epidermidis RP62A ATCC 35984 assessed as growth inhibition after 24 hrs by MTT assay; format: functional; conditions: ATCC 35984, 24 h; summary of the method: as §1
[12] = system: Staphylococcus epidermidis; assay: Ratio of gramicidin D MIC to compound MIC for biofilm-negative Staphylococcus epidermidis ATCC 12228; format: functional
Streptococcus pyogenes [13] = assay: Antibacterial activity against Streptococcus pyogenes MGAS9429 assessed as growth inhibition after 24 hrs by MTT assay; format: functional; conditions: MGAS9429, 24 h; summary of the method: as §1
Streptococcus pyogenes [14] = assay: Antibacterial activity against Streptococcus pyogenes serotype M1T1 assessed as growth inhibition after 24 hrs by MTT assay; format: functional; conditions: serotype M1T1, 24 h; summary of the method: as §1
[15] = Antibacterial activity against Streptococcus pyogenes serotype M2 assessed as growth inhibition after 24 hrs by MTT assay; format: functional; summary of the method: as §1
[16] = system: Staphylococcus epidermidis; assay: Antibacterial activity against Staphylococcus epidermidis ATCC 12228 assessed as cell surface wrinkling at 1 ug/mL after 1 hr by scanning electron microscopic analysis; format: functional, organism-based
Summary of the method: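 S. epidermidis ATCC12228 grown 4 h at 37 °C, aerobic, to OD600 0.2. Cells washed in PBS pH 7.4 and resuspended to OD600 1.0. Treated with 1 µg/mL for 1 h at 37 °C, then diluted twofold. Washed, fixed overnight at 4 °C in 2.5% glutaraldehyde/PBS, dehydrated through graded ethanol, vacuum-dried, Pd-Au coated and imaged by SEM. Compared against untreated cells.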

Staphylococcus aureus [17] = assay: Antibacterial activity against Staphylococcus aureus Cowan ATCC 12598 assessed as growth inhibition after 24 hrs by MTT assay; format: functional; conditions: Cowan ATCC 12598, 24 h; summary of the method: as §3
[18] = Antibacterial activity against Streptococcus pyogenes serotype M3 assessed as growth inhibition after 24 hrs by MTT assay; format: functional; summary of the method: as §1
[19] = system: Staphylococcus epidermidis; assay: Antibacterial activity against biofilm-negative Staphylococcus epidermidis ATCC 12228 assessed as growth inhibition after 24 hrs by MTT assay; format: functional; conditions: ATCC 12228, 24 h; summary of the method: as §1
[20] = Hemolytic activity in rat RBC assessed as hemoglobin release at 128 ug/mL after 1 hr by microplate reader analysis; format: ADME, cell-based; conditions: erythrocyte; summary of the method: as §2
Streptococcus pyogenes [21] = assay: Ratio of gramicidin D MIC to compound MIC for glossy colony producing Streptococcus pyogenes; format: functional
Streptococcus pyogenes [22] = assay: Antibacterial activity against Streptococcus pyogenes serotype M24 assessed as growth inhibition after 24 hrs by MTT assay; format: functional; conditions: serotype M24, 24 h; summary of the method: as §1
Streptococcus pyogenes [23] = assay: Antibacterial activity against Streptococcus pyogenes JRS75 assessed as growth inhibition after 24 hrs by MTT assay; format: functional; conditions: JRS75, 24 h; summary of the method: as §1
[24] = Ratio of gramicidin D activity to compound activity for hemolysis of rat RBC up to 256 ug/mL after 1 hrs; format: ADME, cell-based; conditions: erythrocyte
[25] = Hemolytic activity in rat RBC assessed as hemoglobin release at 64 ug/mL after 1 hr by microplate reader analysis; format: ADME, cell-based; conditions: erythrocyte
Summary of the method: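 Rat RBCs (2% w/w) incubated 1 h at 37 °C, 5% CO2 with twofold dilutions starting at 256 µg/mL. PBS served as negative control and 1% w/v Triton X100 as the 100% lysis control. After centrifugation (2000 rpm, 10 min), supernatant absorbance read at 550 nm. Hemoglobin release expressed as % of Triton. Triplicates, with blood from at least two rats.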

[26] = Hemolytic activity in rat RBC assessed as hemoglobin release at 32 ug/mL after 1 hr by microplate reader analysis relative to control; format: ADME, cell-based, Erythrocyte; conditions: red blood cells (RBC), read-out: Activity; summary of the method: as §2

SMILES	MIC (Streptococcus pyogenes [2]) [µg/mL]	MIC [3] [µg/mL]	hemolysis at 1 h, 16 ug/mL [6] [%]	MIC (Staphylococcus aureus [7]) [µg/mL]	MIC (Streptococcus pyogenes [8]) [µg/mL]	MIC (Staphylococcus aureus [9]) [µg/mL]	hemolysis at 1 h, 256 ug/mL [10] [%]	MIC [11] [µg/mL]	MIC (Streptococcus pyogenes [13]) [µg/mL]	MIC (Streptococcus pyogenes [14]) [µg/mL]	MIC [15] [µg/mL]	Activity [16]	MIC (Staphylococcus aureus [17]) [µg/mL]	MIC [18] [µg/mL]	MIC [19] [µg/mL]	Activity [20]	MIC (Streptococcus pyogenes [22]) [µg/mL]	MIC (Streptococcus pyogenes [23]) [µg/mL]	further results
CCCCCCCCSC[C@H]1O[C@H](O[C@H]2[C@H](O[C@@H]3O[C@H](CSCCCCCCCC)[C@@H](O[C@H]4O[C@@H](CN)[C@@H](O)[C@H](O)[C@H]4N)[C@H]3O)[C@@H](O)[C@H](N)C[C@@H]2N)[C@H](N)[C@@H](O)[C@@H]1O	2 (≈ 2.29 µM)	2 (≈ 2.29 µM)	0.8	8 (≈ 9.17 µM)	2 (≈ 2.29 µM)	4 (≈ 4.59 µM)	62.5	2 (≈ 2.29 µM)	4 (≈ 4.59 µM)	2 (≈ 2.29 µM)	2 (≈ 2.29 µM)	Active	4 (≈ 4.59 µM)	2 (≈ 2.29 µM)	2 (≈ 2.29 µM)	Toxic	2 (≈ 2.29 µM)	2 (≈ 2.29 µM)	Ratio (Streptococcus pyogenes [1]): > 16; Ratio (Staphylococcus aureus [4]): > 16; Ratio (Staphylococcus aureus [5]): 16; Ratio [12]: 4; Ratio (Streptococcus pyogenes [21]): 8
CCCCCCCSC[C@H]1O[C@H](O[C@H]2[C@H](O[C@@H]3O[C@H](CSCCCCCCC)[C@@H](O[C@H]4O[C@@H](CN)[C@@H](O)[C@H](O)[C@H]4N)[C@H]3O)[C@@H](O)[C@H](N)C[C@@H]2N)[C@H](N)[C@@H](O)[C@@H]1O	4 (≈ 4.74 µM)	4 (≈ 4.74 µM)	0	16 (≈ 19 µM)	4 (≈ 4.74 µM)	8 (≈ 9.48 µM)	30.4	4 (≈ 4.74 µM)	4 (≈ 4.74 µM)	4 (≈ 4.74 µM)	2 (≈ 2.37 µM)		16 (≈ 19 µM)	2 (≈ 2.37 µM)	4 (≈ 4.74 µM)	Toxic	4 (≈ 4.74 µM)	4 (≈ 4.74 µM)	Ratio [24]: 2; Activity [25]: Toxic; hemolysis at 1 h, 32 ug/mL [26]: 3.6%
NC[C@@H]1O[C@H](O[C@H]2[C@@H](O)[C@H](O[C@@H]3[C@@H](O)[C@H](N)C[C@H](N)[C@H]3O[C@H]3O[C@H](CO)[C@@H](O)[C@H](O)[C@H]3N)O[C@@H]2CO)[C@H](N)[C@@H](O)[C@@H]1O [PAROMOMYCIN]	64 (≈ 104 µM)	32 (≈ 52 µM)		> 64	16 (≈ 26 µM)	> 64		> 64	> 64	64 (≈ 104 µM)	64 (≈ 104 µM)	Active	16 (≈ 26 µM)	32 (≈ 52 µM)	2 (≈ 3.25 µM)		64 (≈ 104 µM)	64 (≈ 104 µM)	
